According to ChEMBL document CHEMBL1177660, “Discovery of novel purine derivatives with potent and selective inhibitory activity against c-Src tyrosine kinase” (Bioorg Med Chem, 2010):

Tests used:
[1] = target: T1, Proto-oncogene tyrosine-protein kinase Src (Homo sapiens, UniProt P12931); assay: Inhibition cSRC
[2] = target: T1, Proto-oncogene tyrosine-protein kinase Src; assay: Inhibition cSRC at 10 uM
In short: (§1)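 Purified kinases assayed by ELISA on wells coated with 20 µg/mL poly(Glu,Tyr)4:1. Detected with PY99 anti-phosphotyrosine, HRP anti-mouse IgG and o-phenylenediamine; A492.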

[3] = target: T1, Proto-oncogene tyrosine-protein kinase Src; assay: Inhibition of human SRC-mediated invasion of human MDA-MB-231 cells; format: cell-based
In short: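 Matrigel-coated (1 mg/mL) Transwell filters, 8 lm pores, with 10% FBS in the lower chamber. MDA-MB-231 cells and compound or DMSO were added together to the upper chamber and invaded 18 h at 37 °C. Non-invaded cells were removed. Invaded cells were stained with crystal violet, extracted with 10% acetic acid and read at 595 nm. Mean of three experiments, SD.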

[4] = target: Ephrin type-A receptor 2 (Homo sapiens) (UniProt P29317); assay: Inhibition EphA2 at 10 uM; in short: as §1
MDA-MB-231 = assay: Antiproliferative activity against human MDA-MB-231 cells assessed as viability after 24 hrs by MTT assay; format: functional
In short: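 MDA-MB-231 cells (ATCC; L15 medium, 10% FBS, 37 °C, 5% CO2) exposed to test concentrations for 24 h; viability scored by MTT.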

[5] = target: T2, Mast/stem cell growth factor receptor Kit (Homo sapiens, UniProt P10721); assay: Inhibition kit at 10 uM; in short: as §1
T2 sequence (P10721 whole entry): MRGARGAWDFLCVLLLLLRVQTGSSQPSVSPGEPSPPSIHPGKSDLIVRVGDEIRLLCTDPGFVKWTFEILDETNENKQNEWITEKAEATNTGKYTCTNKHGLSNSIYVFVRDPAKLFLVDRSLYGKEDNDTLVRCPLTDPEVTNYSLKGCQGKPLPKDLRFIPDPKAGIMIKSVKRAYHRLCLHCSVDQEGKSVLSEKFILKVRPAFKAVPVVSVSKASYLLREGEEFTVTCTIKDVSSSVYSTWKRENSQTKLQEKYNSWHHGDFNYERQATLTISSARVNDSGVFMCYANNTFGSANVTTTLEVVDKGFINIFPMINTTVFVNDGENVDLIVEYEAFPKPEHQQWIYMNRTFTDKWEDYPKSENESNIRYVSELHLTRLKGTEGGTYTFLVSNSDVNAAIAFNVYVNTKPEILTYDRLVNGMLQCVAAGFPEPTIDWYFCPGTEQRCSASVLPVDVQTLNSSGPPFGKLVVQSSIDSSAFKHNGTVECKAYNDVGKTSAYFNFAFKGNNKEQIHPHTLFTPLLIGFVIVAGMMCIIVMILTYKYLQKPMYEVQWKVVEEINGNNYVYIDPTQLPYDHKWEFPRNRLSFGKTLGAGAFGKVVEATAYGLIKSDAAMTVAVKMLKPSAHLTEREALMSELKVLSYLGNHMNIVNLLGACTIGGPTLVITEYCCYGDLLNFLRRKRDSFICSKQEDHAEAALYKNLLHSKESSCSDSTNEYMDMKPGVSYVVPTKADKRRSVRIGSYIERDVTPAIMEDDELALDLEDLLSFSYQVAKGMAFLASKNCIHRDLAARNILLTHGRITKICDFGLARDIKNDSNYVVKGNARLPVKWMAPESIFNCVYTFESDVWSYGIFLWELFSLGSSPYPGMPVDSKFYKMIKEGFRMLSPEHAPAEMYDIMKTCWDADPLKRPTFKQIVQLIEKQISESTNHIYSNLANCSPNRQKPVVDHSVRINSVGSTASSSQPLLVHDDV

[6] = target: Fibroblast growth factor receptor 2 (Homo sapiens) (UniProt P21802); conditions: 10 uM
[7] = target: Focal adhesion kinase 1 (Homo sapiens) (UniProt Q05397); assay: Inhibition of FAK phosphorylation in human MDA-MB-231 cells by Western blotting; format: cell-based
In short: (§2)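 MDA-MB-231 cells, 4.5×10^5 per well, plated overnight. Then exposed for 24 h to 1, 3 or 10 µM compound or DMSO alone. Western blot probed p-Src (Tyr416), total Src, p-FAK (Tyr861), FAK and GAPDH. Three independent blots.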

[8] = target: Platelet-derived growth factor receptor beta (Homo sapiens) (UniProt P09619); assay: Inhibition PDGFRbeta at 10 uM; in short: as §1
Chain of Platelet-derived growth factor receptor beta (Homo sapiens) (P09619 whole entry): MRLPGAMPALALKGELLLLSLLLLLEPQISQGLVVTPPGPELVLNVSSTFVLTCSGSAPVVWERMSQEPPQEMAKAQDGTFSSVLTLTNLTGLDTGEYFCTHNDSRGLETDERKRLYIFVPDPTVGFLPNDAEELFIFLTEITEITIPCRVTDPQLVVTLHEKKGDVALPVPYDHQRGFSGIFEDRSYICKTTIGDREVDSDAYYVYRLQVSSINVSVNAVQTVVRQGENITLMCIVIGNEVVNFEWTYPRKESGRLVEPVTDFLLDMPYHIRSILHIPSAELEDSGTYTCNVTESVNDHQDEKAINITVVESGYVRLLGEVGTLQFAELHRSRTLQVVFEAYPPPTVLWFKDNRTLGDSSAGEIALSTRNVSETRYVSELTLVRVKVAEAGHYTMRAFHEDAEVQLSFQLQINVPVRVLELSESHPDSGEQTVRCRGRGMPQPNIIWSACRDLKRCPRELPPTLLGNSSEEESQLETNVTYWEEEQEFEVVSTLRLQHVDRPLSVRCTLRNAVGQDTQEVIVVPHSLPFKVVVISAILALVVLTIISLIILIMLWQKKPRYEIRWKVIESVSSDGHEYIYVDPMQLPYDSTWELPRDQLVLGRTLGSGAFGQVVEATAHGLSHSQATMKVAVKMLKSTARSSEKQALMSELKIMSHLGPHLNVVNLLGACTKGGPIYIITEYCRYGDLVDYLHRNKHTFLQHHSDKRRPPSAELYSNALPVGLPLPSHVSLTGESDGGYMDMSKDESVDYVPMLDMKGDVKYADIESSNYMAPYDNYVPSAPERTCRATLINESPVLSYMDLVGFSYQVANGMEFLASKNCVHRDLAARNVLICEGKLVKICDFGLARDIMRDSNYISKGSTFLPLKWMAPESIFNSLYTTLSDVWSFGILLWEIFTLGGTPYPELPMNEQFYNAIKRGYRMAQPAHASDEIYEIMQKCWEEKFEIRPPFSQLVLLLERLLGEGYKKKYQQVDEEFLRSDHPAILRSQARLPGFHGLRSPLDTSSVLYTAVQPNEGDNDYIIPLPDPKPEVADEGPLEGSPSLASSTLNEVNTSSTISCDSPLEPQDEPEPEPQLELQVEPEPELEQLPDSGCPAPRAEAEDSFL

[9] = target: T1, Proto-oncogene tyrosine-protein kinase Src; assay: Inhibition of SRC phosphorylation in human MDA-MB-231 cells; format: cell-based; in short: as §2
[10] = target: T3, Tyrosine-protein kinase ABL1 (Homo sapiens, UniProt P00519); assay: Inhibition cABl at 10 uM; in short: as §1
T3 sequence (P00519 whole entry): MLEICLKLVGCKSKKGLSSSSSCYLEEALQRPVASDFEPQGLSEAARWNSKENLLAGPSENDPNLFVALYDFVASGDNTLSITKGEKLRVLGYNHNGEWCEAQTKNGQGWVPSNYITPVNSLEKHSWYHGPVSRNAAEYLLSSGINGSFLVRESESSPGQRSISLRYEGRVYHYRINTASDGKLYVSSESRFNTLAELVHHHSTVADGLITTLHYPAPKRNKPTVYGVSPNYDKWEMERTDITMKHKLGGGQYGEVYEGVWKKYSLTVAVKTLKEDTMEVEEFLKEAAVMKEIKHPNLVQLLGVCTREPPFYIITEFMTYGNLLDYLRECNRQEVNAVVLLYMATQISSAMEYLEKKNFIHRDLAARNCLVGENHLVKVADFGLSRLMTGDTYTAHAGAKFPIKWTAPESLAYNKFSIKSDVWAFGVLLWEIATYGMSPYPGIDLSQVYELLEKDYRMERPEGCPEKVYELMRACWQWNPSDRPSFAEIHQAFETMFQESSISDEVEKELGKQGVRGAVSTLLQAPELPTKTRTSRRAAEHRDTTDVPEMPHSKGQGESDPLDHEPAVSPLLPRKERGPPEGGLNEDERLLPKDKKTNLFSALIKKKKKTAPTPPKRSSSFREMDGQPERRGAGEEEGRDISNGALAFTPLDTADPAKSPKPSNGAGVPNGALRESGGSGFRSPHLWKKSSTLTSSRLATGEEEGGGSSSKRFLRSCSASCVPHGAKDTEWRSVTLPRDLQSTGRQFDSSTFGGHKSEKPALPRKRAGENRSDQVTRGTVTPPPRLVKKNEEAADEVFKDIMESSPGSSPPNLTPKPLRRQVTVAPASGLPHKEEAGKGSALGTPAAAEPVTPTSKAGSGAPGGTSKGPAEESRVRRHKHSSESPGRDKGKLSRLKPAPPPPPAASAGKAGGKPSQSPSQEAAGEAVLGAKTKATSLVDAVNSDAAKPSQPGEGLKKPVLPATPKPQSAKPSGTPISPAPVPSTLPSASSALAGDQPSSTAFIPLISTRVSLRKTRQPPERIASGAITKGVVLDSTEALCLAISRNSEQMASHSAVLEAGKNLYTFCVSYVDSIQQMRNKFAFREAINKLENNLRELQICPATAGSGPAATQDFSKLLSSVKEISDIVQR

[11] = target: Vascular endothelial growth factor receptor 1 (Homo sapiens) (UniProt P17948); assay: Inhibition VEGFR1 at 10 uM; in short: as §1
[12] = target: T1, Proto-oncogene tyrosine-protein kinase Src; assay: Inhibition of human SRC-mediated migration of human MDA-MB-231 cells by wound-healing assay
[13] = target: T4, Ephrin type-B receptor 2 (Homo sapiens) (UniProt P29323); assay: Inhibition EphB2 at 10 uM; in short: as §1
T4 sequence (whole entry): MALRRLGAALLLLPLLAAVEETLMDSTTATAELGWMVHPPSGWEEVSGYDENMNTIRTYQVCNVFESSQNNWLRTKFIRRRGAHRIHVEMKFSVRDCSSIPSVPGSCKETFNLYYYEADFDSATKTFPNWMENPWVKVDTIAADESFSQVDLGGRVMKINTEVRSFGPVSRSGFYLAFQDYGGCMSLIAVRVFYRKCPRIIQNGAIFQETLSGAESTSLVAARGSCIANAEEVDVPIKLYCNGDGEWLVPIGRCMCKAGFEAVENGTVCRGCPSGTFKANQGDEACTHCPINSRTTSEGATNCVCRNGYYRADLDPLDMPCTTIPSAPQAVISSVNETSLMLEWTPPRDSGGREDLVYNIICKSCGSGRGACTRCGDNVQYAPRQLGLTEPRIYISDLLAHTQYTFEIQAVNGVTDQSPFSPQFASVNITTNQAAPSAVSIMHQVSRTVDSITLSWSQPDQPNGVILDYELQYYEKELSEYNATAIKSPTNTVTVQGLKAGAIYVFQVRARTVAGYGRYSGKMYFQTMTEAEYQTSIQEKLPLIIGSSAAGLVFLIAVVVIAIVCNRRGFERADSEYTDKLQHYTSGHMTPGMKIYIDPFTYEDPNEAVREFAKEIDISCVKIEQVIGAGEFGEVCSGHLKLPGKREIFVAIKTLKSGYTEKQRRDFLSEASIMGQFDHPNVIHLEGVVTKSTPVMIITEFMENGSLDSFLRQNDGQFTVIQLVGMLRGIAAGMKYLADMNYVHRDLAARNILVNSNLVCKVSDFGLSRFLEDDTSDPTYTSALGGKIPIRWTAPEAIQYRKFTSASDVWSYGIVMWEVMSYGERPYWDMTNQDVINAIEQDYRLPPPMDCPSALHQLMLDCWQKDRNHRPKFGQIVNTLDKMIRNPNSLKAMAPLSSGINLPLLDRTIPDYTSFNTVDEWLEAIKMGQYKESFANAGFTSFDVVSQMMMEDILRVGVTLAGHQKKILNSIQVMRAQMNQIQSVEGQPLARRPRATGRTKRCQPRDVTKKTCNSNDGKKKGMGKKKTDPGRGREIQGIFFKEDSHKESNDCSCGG

[14] = target: Hepatocyte growth factor receptor (Homo sapiens) (UniProt P08581); conditions: 10 uM
[15] = target: Vascular endothelial growth factor receptor 2 (Homo sapiens) (UniProt P35968); assay: Inhibition KDR at 10 uM; in short: as §1
[16] = target: Receptor tyrosine-protein kinase erbB-2 (Homo sapiens) (UniProt P04626); assay: Inhibition ErbB2 at 10 uM; in short: as §1
Chain of Receptor tyrosine-protein kinase erbB-2 (Homo sapiens) (P04626 whole entry): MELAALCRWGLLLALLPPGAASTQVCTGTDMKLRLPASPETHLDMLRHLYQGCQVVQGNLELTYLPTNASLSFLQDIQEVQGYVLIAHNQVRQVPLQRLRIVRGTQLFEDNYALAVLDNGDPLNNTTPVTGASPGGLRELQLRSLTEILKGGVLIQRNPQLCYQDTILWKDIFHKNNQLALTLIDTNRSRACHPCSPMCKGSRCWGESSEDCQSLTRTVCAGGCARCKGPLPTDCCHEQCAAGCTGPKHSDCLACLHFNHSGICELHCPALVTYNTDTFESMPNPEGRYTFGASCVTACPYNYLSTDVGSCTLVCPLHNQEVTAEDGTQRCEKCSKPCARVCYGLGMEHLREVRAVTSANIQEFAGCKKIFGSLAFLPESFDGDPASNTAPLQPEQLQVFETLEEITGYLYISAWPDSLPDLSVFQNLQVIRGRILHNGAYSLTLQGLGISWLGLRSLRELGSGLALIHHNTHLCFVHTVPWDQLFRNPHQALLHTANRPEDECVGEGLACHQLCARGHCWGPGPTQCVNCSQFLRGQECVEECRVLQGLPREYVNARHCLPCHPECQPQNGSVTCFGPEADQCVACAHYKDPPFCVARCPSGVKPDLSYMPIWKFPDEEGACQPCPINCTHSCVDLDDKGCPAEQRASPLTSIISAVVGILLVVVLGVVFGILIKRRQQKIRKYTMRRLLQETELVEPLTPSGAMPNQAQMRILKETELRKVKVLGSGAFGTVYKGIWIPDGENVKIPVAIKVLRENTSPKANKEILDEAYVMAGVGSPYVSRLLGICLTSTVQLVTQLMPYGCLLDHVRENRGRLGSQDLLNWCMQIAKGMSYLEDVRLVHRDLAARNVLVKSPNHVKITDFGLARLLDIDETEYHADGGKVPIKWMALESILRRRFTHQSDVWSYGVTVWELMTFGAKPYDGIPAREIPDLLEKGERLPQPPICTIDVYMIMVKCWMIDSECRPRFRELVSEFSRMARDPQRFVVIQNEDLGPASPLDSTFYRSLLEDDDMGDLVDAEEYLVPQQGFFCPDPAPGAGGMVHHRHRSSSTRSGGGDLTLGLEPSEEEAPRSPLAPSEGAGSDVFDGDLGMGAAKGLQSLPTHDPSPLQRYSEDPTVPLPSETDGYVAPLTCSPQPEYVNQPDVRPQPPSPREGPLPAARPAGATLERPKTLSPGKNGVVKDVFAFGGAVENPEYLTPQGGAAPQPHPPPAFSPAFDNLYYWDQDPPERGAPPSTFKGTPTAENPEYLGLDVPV

[17] = target: Fibroblast growth factor receptor 1 (Homo sapiens) (UniProt P11362); assay: Inhibition FGFR1 at 10 uM; in short: as §1
[18] = target: T3, Tyrosine-protein kinase ABL1; assay: Inhibition cABl; in short: as §1
[19] = target: T2, Mast/stem cell growth factor receptor Kit; assay: Inhibition kit; in short: as §1

T1 sequence (P12931 2-536 limits assumed): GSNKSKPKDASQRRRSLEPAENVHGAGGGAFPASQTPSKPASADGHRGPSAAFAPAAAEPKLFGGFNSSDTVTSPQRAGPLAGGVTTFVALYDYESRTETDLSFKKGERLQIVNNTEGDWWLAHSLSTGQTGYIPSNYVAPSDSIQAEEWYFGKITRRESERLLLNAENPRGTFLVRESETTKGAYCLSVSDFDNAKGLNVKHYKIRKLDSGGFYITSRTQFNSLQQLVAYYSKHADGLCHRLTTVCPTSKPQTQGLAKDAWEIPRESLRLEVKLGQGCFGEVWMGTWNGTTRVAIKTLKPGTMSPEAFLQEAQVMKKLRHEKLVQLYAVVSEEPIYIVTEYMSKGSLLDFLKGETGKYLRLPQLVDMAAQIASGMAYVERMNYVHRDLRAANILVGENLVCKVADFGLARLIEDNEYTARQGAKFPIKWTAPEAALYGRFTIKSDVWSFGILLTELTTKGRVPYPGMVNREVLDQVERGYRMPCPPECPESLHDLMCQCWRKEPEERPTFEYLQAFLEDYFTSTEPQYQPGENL

SMILES | IC50 [1] [nM] | other results
O=[N+]([O-])c1cccc(Nc2nc(N3CCOCC3)nc3[nH]cnc23)c1 | 130 | –
COc1cccc(Nc2nc(N3CCN(CCO)CC3)nc3nc[nH]c23)c1 | 1200 | –
Cc1cccc(Nc2nc(N3CCOCC3)nc3nc[nH]c23)c1 | 830 | –
NC(=O)c1ccc(Nc2nc(N3CCN(CCO)CC3)nc3[nH]cnc23)cc1 | 1220 | –
c1ccc(Cn2cnc3c(Nc4ccccc4)nc(N4CCOCC4)nc32)cc1 | > 10000 | inhibition [2]: 20.2%
Clc1ccc(Nc2nc(N3CCNCC3)nc3[nH]cnc23)cc1 | 1180 | –
CC(=O)Nc1ccc(Nc2nc(N3CCN(CCO)CC3)nc3[nH]cnc23)cc1 | 1590 | –
NS(=O)(=O)c1ccc(Nc2nc(N3CCN(CCO)CC3)nc3nc[nH]c23)cc1 | 260 | –
CC(=O)Nc1ccc(Nc2nc(N3CCOCC3)nc3[nH]cnc23)cc1 | 650 | –
OCCN1CCN(c2nc(Nc3ccc(Cl)cc3)c3[nH]cnc3n2)CC1 | 690 | –
Cc1cccc(Nc2nc(N3CCNCC3)nc3[nH]cnc23)c1 | – | inhibition [2]: 86.6%
NC(=O)c1ccc(Nc2nc(N3CCOCC3)nc3nc[nH]c23)cc1 | 2010 | –
O=[N+]([O-])c1cccc(Nc2nc(N3CCN(CCO)CC3)nc3[nH]cnc23)c1 | 340 | –
O=[N+]([O-])c1ccc(Nc2nc(N3CCN(CCO)CC3)nc3nc[nH]c23)cc1 | 780 | –
NS(=O)(=O)c1cccc(Nc2nc(N3CCNCC3)nc3[nH]cnc23)c1 | 100 | –
NS(=O)(=O)c1cccc(Nc2nc(N3CCOCC3)nc3[nH]cnc23)c1 | 120 | –
O=[N+]([O-])c1ccc(Nc2nc(N3CCOCC3)nc3nc[nH]c23)cc1 | 390 | –
COc1ccc(Nc2nc(N3CCNCC3)nc3nc[nH]c23)cc1 | 2430 | –
COc1ccc(Nc2nc(N3CCNCC3)nc3[nH]cnc23)cc1 | – | inhibition [2]: 90.5%
c1ccc(Cn2cnc3c(Nc4ccccc4)nc(N4CCNCC4)nc32)cc1 | > 10000 | inhibition [2]: 35.8%
COc1ccc(Nc2nc(N3CCOCC3)nc3c2ncn3Cc2ccccc2)cc1 | > 10000 | inhibition [2]: 16%
NS(=O)(=O)c1ccc(Nc2nc(N3CCOCC3)nc3[nH]cnc23)cc1 | 20 | inhibition [3]: Dose-dependent effect; inhibition [4]: 48.7%; Activity (MDA-MB-231): > 95%; inhibition [5]: 83.1%; inhibition [6]: 4.1%; inhibition [7]: Dose-dependent effect; inhibition [8]: 17.2%; inhibition [9]: Dose-dependent effect; inhibition [10]: 73.4%; inhibition [11]: 0%; inhibition [12]: Dose-dependent effect; inhibition [13]: 11.5%; inhibition [14]: 43.2%; inhibition [15]: 47.2%; inhibition [16]: 43.1%; inhibition [17]: 48.7%; IC50 [18]: 6000 nM; IC50 [19]: 1350 nM
COc1ccc(Nc2nc(N3CCOCC3)nc3[nH]cnc23)cc1 | 130 | –

SMILES | IC50 [1] [nM] | other results
Brc1ccc(Nc2ncnc3c2ncn3Cc2ccccc2)cc1 | > 10000 | inhibition [2]: 6.9%
Clc1ccc(Nc2nc(N3CCOCC3)nc3nc[nH]c23)cc1 | 340 | –
NC(=O)c1ccc(Nc2nc(N3CCNCC3)nc3nc[nH]c23)cc1 | 2200 | –
COc1ccc(Nc2nc(N3CCN(CCO)CC3)nc3nc[nH]c23)cc1 | 1330 | –
NS(=O)(=O)c1ccc(Nc2nc(N3CCNCC3)nc3[nH]cnc23)cc1 | 1820 | –
O=[N+]([O-])c1ccc(Nc2nc(N3CCNCC3)nc3[nH]cnc23)cc1 | 1400 | –
Brc1ccc(Nc2nc(N3CCOCC3)nc3[nH]cnc23)cc1 | 450 | –
c1ccc(Nc2nc(N3CCOCC3)nc3[nH]cnc23)cc1 | 750 | –
COc1cccc(Nc2nc(N3CCOCC3)nc3[nH]cnc23)c1 | 930 | –
COc1cccc(Nc2nc(N3CCNCC3)nc3nc[nH]c23)c1 | 1210 | –
Brc1ccc(Nc2nc(N3CCNCC3)nc3[nH]cnc23)cc1 | 1760 | –
CC(=O)Nc1ccc(Nc2nc(N3CCNCC3)nc3nc[nH]c23)cc1 | 1050 | –
c1ccc(Cn2cnc3c(N4CCOCC4)nc(N4CCOCC4)nc32)cc1 | > 10000 | inhibition [2]: 16.4%
Cc1cccc(Nc2nc(N3CCNCC3)nc3nc[nH]c23)c1 | 2420 | –
c1ccc(Cn2cnc3c(N4CCOCC4)ncnc32)cc1 | > 10000 | inhibition [2]: 0%
Cc1cccc(Nc2nc(N3CCN(CCO)CC3)nc3nc[nH]c23)c1 | 2550 | –
NS(=O)(=O)c1cccc(Nc2nc(N3CCN(CCO)CC3)nc3nc[nH]c23)c1 | 340 | –
OCCN1CCN(c2nc(Nc3ccccc3)c3nc[nH]c3n2)CC1 | 3140 | –
COc1ccc(Nc2nc(N3CCNCC3)nc3c2ncn3Cc2ccccc2)cc1 | > 10000 | inhibition [2]: 22.5%
Brc1ccc(Nc2nc(N3CCOCC3)nc3c2ncn3Cc2ccccc2)cc1 | > 10000 | inhibition [2]: 10.1%
O=[N+]([O-])c1cccc(Nc2nc(N3CCNCC3)nc3nc[nH]c23)c1 | 950 | –
c1ccc(Cn2cnc3c(Nc4ccccc4)ncnc32)cc1 | > 10000 | inhibition [2]: 13.9%
